Assay results from ChEMBL document CHEMBL5154895, “Mechanistic Studies and In Vivo Efficacy of an Oxadiazole-Containing Antibiotic” (J Med Chem, 2022).
Values after ≈ are worked out from the molar mass of the structure shown. Active and inactive are the calls of the source. No cut-off for these calls is given here.

What was measured:
[1] = tested on: Streptococcus pneumoniae; experiment: Antibacterial activity against cephalosporin-resistant Streptococcus pneumoniae ATCC 51916 assessed as inhibition of bacterial growth incubated for 18 to 20 hrs by broth microdilution method; format: functional; conditions: time 18-20 hrs
Summary of the method: (§1)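 Broth microdilution per CLSI. S. pneumoniae was diluted to about 5×10^5 CFU/mL in TSB and incubated with serial dilutions of agent at 37 °C for 18–20 h under 5% CO2. MIC was read visually as the lowest concentration completely inhibiting growth.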

[2] = tested on: Staphylococcus aureus; experiment: Antibacterial activity against methicillin-resistant Staphylococcus aureus NRS119 assessed as inhibition of bacterial growth incubated for 18 to 20 hrs by broth microdilution method; format: functional; conditions: time 18-20 hrs
Summary of the method: (§2)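 Broth microdilution per CLSI. Inoculum was set to 0.5 McFarland and diluted in CAMHB to about 5×10^5 CFU/mL. Serial dilutions of agent were incubated aerobically at 37 °C for 18–20 h. MIC was read visually as the lowest concentration with complete growth inhibition.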

[3] = tested on: Streptococcus pyogenes; experiment: Antibacterial activity against Streptococcus pyogenes MGAS 1882 assessed as inhibition of bacterial growth incubated for 18 to 20 hrs by broth microdilution method; format: functional; conditions: time 18-20 hrs
Summary of the method: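 Broth microdilution with a 0.5 McFarland inoculum diluted in tryptic soy broth to about 5 × 10^5 CFU/mL. Serial compound dilutions incubated aerobically at 37° C for 18–20 hours. MIC read visually as the lowest concentration with no growth.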

[4] = Toxicity in Balb/c mouse infected with methicillin-resistant Staphylococcus aureus USA300 assessed as chronic inflammatory response administered topically twice daily 2 days post infection and measured after 5 days post compound treatment by H and E staining based histopathological analysis; conditions: in vivo, topical_or_ocular, 120 h, time 5 day
Summary of the method: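 MRSA USA300-infected punch wounds in mice, n=5. Topical 2% agent or petroleum jelly vehicle twice daily from day 2 for 5 days. The left wound was formalin-fixed, cut into 4-μm sections and H&E-stained. Whole slides were scanned and assessed by a board-certified veterinary pathologist for necrosis, inflammation, haemorrhage and related features.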

[5] = tested on: Staphylococcus aureus; experiment: Upregulation of L-serine dehydratase, iron-sulfurdependent subunit alpha expression in Staphylococcus aureus measured after 2 hrs by LC-MS/MS analysis; format: functional
Summary of the method: (§3)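 S. aureus ATCC 25923 at OD600 0.6 exposed to compound or DMSO control for 2 h at 37°C, normalized to OD600 1.1 and PBS-washed. Cells were pressure-cycling lysed in 100 mM ammonium bicarbonate, and 50 μg protein was acetone-precipitated, reduced and alkylated, then Trypsin/Lys-C digested and C18-desalted. About 1 μg peptides went to LC-MS/MS. Label-free quantitation kept proteins present in all 3 samples, filtered at p <0.05.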

[6] = tested on: Staphylococcus aureus; experiment: Upregulation of siderophore biosynthesis protein SbnA expression in Staphylococcus aureus measured after 2 hrs by LC-MS/MS analysis; format: functional; summary of the method: as §3
[7] = tested on: Mus musculus; experiment: Acceleration of wound healing in methicillin-resistant Staphylococcus aureus USA300 infected Balb/c mouse model assessed as reduction in MCP-1 protein level in skin wounds administered topically twice daily 2 days post infection and measured after 5 days post compound treatment; format: functional, organism-based; conditions: time 5.0 day
Summary of the method: (§4)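 Mice had two 6-mm dorsal excisional wounds, each infected with 20 μL of 4.2×10^9 CFU/mL MRSA USA300 and covered with Tegaderm. Treatment began 2 days after infection (n=5 per group): 2% compound in petroleum jelly applied topically twice daily for 5 days. Right-wound homogenates in PBS were centrifuged, supernatants pooled per group, and protein normalised by BCA. Cytokines were measured by mouse cytokine array (pg/mL).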

[8] = tested on: Staphylococcus aureus; experiment: Downregulation of membrane protein expression in Staphylococcus aureus measured after 2 hrs by LC-MS/MS analysis; format: functional; summary of the method: as §3
[9] = tested on: Staphylococcus aureus; experiment: Antibacterial activity against Staphylococcus aureus ATCC 25923 assessed as inhibition of bacterial growth incubated for 18 to 20 hrs by broth microdilution method; format: functional; conditions: time 18-20 hrs
Summary of the method: (§5)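 Broth microdilution per CLSI. Inoculum at 0.5 McFarland, diluted in cation-adjusted Mueller Hinton broth to about 5 × 10^5 CFU/mL. Serial compound dilutions incubated aerobically at 37° C for 18–20 hours. MIC taken as the lowest concentration completely inhibiting visible growth.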

[10] = tested on: Staphylococcus aureus; experiment: Downregulation of glutamyl endopeptidase protein expression in Staphylococcus aureus measured after 2 hrs by LC-MS/MS analysis; format: functional
Summary of the method: (§6)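 S. aureus ATCC 25923 at OD600 0.6 was treated with compound or DMSO for 2 h at 37 °C, normalised to OD600 1.1, and washed in PBS. Cells were pressure-lysed in 100 mM ammonium bicarbonate, then acetone-precipitated, reduced with DTT, alkylated with iodoacetamide, and digested with trypsin/Lys-C. Peptides were desalted and run on LC-MS/MS. Label-free quantitation used proteins present in all 3 samples, filtered at p<0.05 against DMSO.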

[11] = tested on: Mus musculus; experiment: Acceleration of wound healing in methicillin-resistant Staphylococcus aureus USA300 infected in Balb/c mouse model assessed as reduction in pro-inflammatory cytokines level in skin wounds administered topically twice daily 2 days post infection and measured after 5 days post compound treatment; format: functional, organism-based; conditions: time 5.0 day; summary of the method: as §4
[12] = tested on: Staphylococcus aureus; experiment: Upregulation of siderophore biosynthesis protein SbnC expression in Staphylococcus aureus measured after 2 hrs by LC-MS/MS analysis; format: functional; summary of the method: as §3
[13] = tested on: Staphylococcus aureus; experiment: Antibacterial activity against methicillin-sensitive Staphylococcus aureus NRS 107 assessed as inhibition of bacterial growth incubated for 18 to 20 hrs by broth microdilution method; format: functional; conditions: time 18-20 hrs; summary of the method: as §2
[14] = tested on: Staphylococcus aureus; experiment: Downregulation of ortho-poxovirus protein expression in Staphylococcus aureus measured after 2 hrs by LC-MS/MS analysis; format: functional; summary of the method: as §3
[15] = tested on: Staphylococcus aureus; experiment: Upregulation of Cro/CI family transcriptional regulator expression in Staphylococcus aureus measured after 2 hrs by LC-MS/MS analysis; format: functional; summary of the method: as §3
[16] = tested on: Staphylococcus aureus; experiment: Antibacterial activity against methicillin-resistant Staphylococcus aureus NRS 386 assessed as inhibition of bacterial growth incubated for 18 to 20 hrs by broth microdilution method; format: functional; conditions: time 18-20 hrs; summary of the method: as §2
[17] = tested on: Staphylococcus aureus; experiment: Inhibition of Glc2-DAG in Staphylococcus aureus ATCC 25923 assessed as reduction in alpha-naphthol at 0.25 to 2 ug/ml measured after 5 hrs by thin layer chromatography; conditions: dose 0.25-2 µg/ml
Summary of the method: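 Cells were normalized to OD600 0.9 and washed in 0.1 M sodium acetate pH 4.7. Lipids were Bligh-Dyer extracted and dried under nitrogen, then run on TLC with α-naphthol/sulfuric acid staining. The stained band was identified as Glc2-DAG by MALDI-TOF.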

[18] = tested on: Streptococcus pneumoniae; experiment: Antibacterial activity against […] ATCC 700677 assessed as inhibition of bacterial growth incubated for 18 to 20 hrs by broth microdilution method; format: functional; conditions: time 18-20 hrs; summary of the method: as §1
[19] = tested on: Staphylococcus epidermidis; experiment: Antibacterial activity against Staphylococcus epidermidis NRS 101 assessed as inhibition of bacterial growth incubated for 18 to 20 hrs by broth microdilution method; format: functional; conditions: time 18-20 hrs; summary of the method: as §5
[20] = tested on: Staphylococcus aureus; experiment: Antibacterial activity against methicillin-sensitive Staphylococcus aureus ATCC 6538 assessed as inhibition of bacterial growth incubated for 18 to 20 hrs by broth microdilution method; format: functional; conditions: time 18-20 hrs; summary of the method: as §2
[21] = tested on: Staphylococcus aureus; experiment: Upregulation of siderophore biosynthesis protein SbnE expression in Staphylococcus aureus measured after 2 hrs by LC-MS/MS analysis; format: functional; summary of the method: as §3
[22] = tested on: Staphylococcus aureus; experiment: Antibacterial activity against methicillin-resistant Staphylococcus aureus NRS384 assessed as inhibition of bacterial growth incubated for 18 to 20 hrs by broth microdilution method; format: functional; conditions: time 18-20 hrs; summary of the method: as §2
[23] = tested on: Staphylococcus aureus; experiment: Downregulation of EsaA protein expression in Staphylococcus aureus assessed as log2 of fold change in protein level measured after 2 hrs by LC-MS/MS analysis relative to control; format: functional; summary of the method: as §6

## CC1CC(C)CN(S(=O)(=O)c2ccc(C(=O)Nc3nnc(-c4ccc(C(F)(F)F)cc4)o3)cc2)C1 (stereo not drawn)
[1]
  MIC: 0.06 µg/mL (≈ 0.118 µM)
[2]
  MIC: 0.25 µg/mL (≈ 0.492 µM)
[3]
  MIC: 0.06 µg/mL (≈ 0.118 µM)
[4]
  Activity: Toxic
[5]
  Activity: Active
[6]
  Activity: Active
[7]
  Activity: Active
[8]
  Activity: Active
[9]
  MIC: 0.25 µg/mL (≈ 0.492 µM)
[10]
  Activity: Active
[11]
  Activity: Active
[12]
  Activity: Active
[13]
  MIC: 0.25 µg/mL (≈ 0.492 µM)
[14]
  Activity: Active
[15]
  Activity: Active
[16]
  MIC: 0.25 µg/mL (≈ 0.492 µM)
[17]
  inhibition: Active
[18]
  MIC: 0.06 µg/mL (≈ 0.118 µM)
[19]
  MIC: 0.25 µg/mL (≈ 0.492 µM)
[20]
  MIC: 0.25 µg/mL (≈ 0.492 µM)
[21]
  Activity: Active
[22]
  MIC: 0.25 µg/mL (≈ 0.492 µM)
[23]
  log2FC: -2
